How the values were obtained:
Plasmodium falciparum [1] = test: Antimalarial activity against chloroquine/pyrimethamine-resistant Plasmodium falciparum W2 after 48 hrs by [3H]hypoxanthine incorporation assay; format: functional, organism-based
Procedure, shortened: (§1)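 [3H]hypoxanthine incorporation assay (Desjardins method, Milhous modification) with 48 h drug exposure. Compounds and controls were 2-fold diluted across 11 concentrations. IC50 was fitted by nonlinear logistic dose-response. Values are averaged where multiple results were generated, with relative errors usually <30%.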

Plasmodium falciparum [2] = test: Antimalarial activity against multidrug-resistant Plasmodium falciparum TM91C235 after 48 hrs by [3H]hypoxanthine incorporation assay; format: functional, organism-based; procedure, shortened: as §1
[3] = Half life in human liver microsomes at 1 uM by LCMS analysis; format: ADME, Microsome
Procedure, shortened: (§2)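 Compound at 1 μM final with 0.5 mg/mL pooled human or mouse liver microsomes, 1.3 mM NADP, 3.3 mM MgCl₂, 0.1 M PBS pH 7.4. Reaction started with 1 U/mL G6PD, shaken at 37 °C. Aliquots quenched with cold acetonitrile at 0, 10, 20, 30 and 60 min and quantified by LCMS. t₁/₂ taken from log plot of total ion chromatogram area remaining.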

[4] = Half life in mouse liver microsomes at 1 uM by LCMS analysis; format: ADME, Microsome; procedure, shortened: as §2
Plasmodium falciparum [5] = test: Antimalarial activity against chloroquine-sensitive Plasmodium falciparum D6 after 48 hrs by [3H]hypoxanthine incorporation assay; format: functional, organism-based; procedure, shortened: as §1
THP-1 = test: Cytotoxicity against human THP1 cells after 1 to 4 hrs by MTS assay; format: cell-based
Procedure, shortened: (§3)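 HepG2 and THP-1 cells grown in RPMI 1640 with 10% FBS at 37 °C, 5% CO₂, and passaged twice weekly. Compounds applied as continuous exposure. Viability read by MTS reagent, 1–4 h incubation, absorbance at 490 nm; IC₅₀ derived.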

HepG2 = test: Cytotoxicity against human HepG2 cells after 1 to 4 hrs by MTS assay; format: cell-based; procedure, shortened: as §3

Row | SMILES | IC50 (Plasmodium falciparum [1]) | IC50 (Plasmodium falciparum [2]) | half-life at 1 µM [3] | half-life at 1 µM [4] | IC50 (Plasmodium falciparum [5]) | IC50 (THP-1) | IC50 (HepG2)
1 | CC[C@H]1OC(=O)[C@H](C)[C@@H](O[C@H]2C[C@@](C)(OC)[C@@H](O)[C@H](C)O2)[C@H](C)[C@@H](O[C@@H]2O[C@H](C)C[C@H](N(C)C)[C@H]2O)[C@](C)(O)C[C@@H](C)CN(CCNC(=O)NC(C)C)[C@H](C)[C@@H](O)[C@]1(C)O | 2060 nM | 717 nM | > 2 h | > 2 h | 1400 nM |  | 
2 | CC[C@H]1OC(=O)[C@H](C)[C@@H](O)[C@H](C)[C@@H](O[C@@H]2O[C@H](C)C[C@H](N(C)C)[C@H]2O)[C@](C)(O)C[C@@H](C)CN(CCCNC(=S)NCc2ccccc2)[C@H](C)[C@@H](O)[C@]1(C)O | 3630 nM | 1540 nM | > 2 h | > 2 h | 2040 nM | > 50000 nM | > 50000 nM
3 | CC[C@H]1OC(=O)[C@H](C)[C@@H](O)[C@H](C)[C@@H](O[C@@H]2O[C@H](C)C[C@H](N(C)C)[C@H]2O)[C@](C)(O)C[C@@H](C)CN(CCNC(=S)NCCCc2ccccc2)[C@H](C)[C@@H](O)[C@]1(C)O | 178 nM | 226 nM | > 2 h | > 2 h | 654 nM | 7000 nM | 14000 nM
4 | CC[C@H]1OC(=O)[C@H](C)[C@@H](O[C@H]2C[C@@](C)(OC)[C@@H](O)[C@H](C)O2)[C@H](C)[C@@H](O[C@@H]2O[C@H](C)C[C@H](N(C)C)[C@H]2O)[C@](C)(O)C[C@@H](C)CN(CCCN(CCC#N)C(=O)Nc2ccc3ccccc3c2)[C@H](C)[C@@H](O)[C@]1(C)O | 178 nM | 116 nM | > 2 h | > 2 h | 118 nM |  | 
5 | CC[C@H]1OC(=O)[C@H](C)[C@@H](O[C@H]2C[C@@](C)(OC)[C@@H](O)[C@H](C)O2)[C@H](C)[C@@H](O[C@@H]2O[C@H](C)C[C@H](N(C)C)[C@H]2O)[C@](C)(O)C[C@@H](C)CN(CCNC(=O)Nc2cccc3ccccc23)[C@H](C)[C@@H](O)[C@]1(C)O | 79 nM | 42 nM | > 2 h | > 2 h | 142 nM | 14000 nM | 35000 nM
6 | CC[C@H]1OC(=O)[C@H](C)[C@@H](O[C@H]2C[C@@](C)(OC)[C@@H](O)[C@H](C)O2)[C@H](C)[C@@H](O[C@@H]2O[C@H](C)C[C@H](N(C)C)[C@H]2O)[C@](C)(O)C[C@@H](C)CN(CCNC(=S)NCCCc2ccccc2)[C@H](C)[C@@H](O)[C@]1(C)O | 52 nM | 82 nM | > 2 h | > 2 h | 182 nM | 5000 nM | 8000 nM
7 | CC[C@H]1OC(=O)[C@H](C)[C@@H](O[C@H]2C[C@@](C)(OC)[C@@H](O)[C@H](C)O2)[C@H](C)[C@@H](O[C@@H]2O[C@H](C)C[C@H](N(C)C)[C@H]2O)[C@](C)(O)C[C@@H](C)CN(CCCN(CCC#N)C(=O)Nc2cccc3ccccc23)[C@H](C)[C@@H](O)[C@]1(C)O | 1380 nM | 255 nM | > 2 h | > 2 h | 523 nM |  | 
8 | CC[C@H]1OC(=O)[C@H](C)[C@@H](O)[C@H](C)[C@@H](O[C@@H]2O[C@H](C)C[C@H](N(C)C)[C@H]2O)[C@](C)(O)C[C@@H](C)CN(CCNC(=O)Nc2ccc3ccccc3c2)[C@H](C)[C@@H](O)[C@]1(C)O | 99 nM | 106 nM | > 2 h | > 2 h | 318 nM | 8000 nM | 16000 nM
9 | CC[C@H]1OC(=O)[C@H](C)[C@@H](O[C@H]2C[C@@](C)(OC)[C@@H](O)[C@H](C)O2)[C@H](C)[C@@H](O[C@@H]2O[C@H](C)C[C@H](N(C)C)[C@H]2O)[C@](C)(O)C[C@@H](C)CN(CCNC(=S)NCCc2ccccc2)[C@H](C)[C@@H](O)[C@]1(C)O | 102 nM | 128 nM | > 2 h | > 2 h | 203 nM | 4000 nM | 9000 nM
10 | CCOC(=O)CCN(CCN1C[C@H](C)C[C@@](C)(O)[C@H](O[C@@H]2O[C@H](C)C[C@H](N(C)C)[C@H]2O)[C@@H](C)[C@H](O[C@H]2C[C@@](C)(OC)[C@@H](O)[C@H](C)O2)[C@@H](C)C(=O)O[C@H](CC)[C@@](C)(O)[C@H](O)[C@H]1C)C(=O)Nc1ccc2ccccc2c1 | 207 nM | 2150 nM | > 2 h | > 2 h | 773 nM | 20000 nM | 23000 nM
11 | CC[C@H]1OC(=O)[C@H](C)[C@@H](O[C@H]2C[C@@](C)(OC)[C@@H](O)[C@H](C)O2)[C@H](C)[C@@H](O[C@@H]2O[C@H](C)C[C@H](N(C)C)[C@H]2O)[C@](C)(O)C[C@@H](C)CN(CCNC(=O)NCCc2ccccc2)[C@H](C)[C@@H](O)[C@]1(C)O | 105 nM | 243 nM | > 2 h | > 2 h | 546 nM | 45000 nM | > 50000 nM
12 | CC[C@H]1OC(=O)[C@H](C)[C@@H](O[C@H]2C[C@@](C)(OC)[C@@H](O)[C@H](C)O2)[C@H](C)[C@@H](O[C@@H]2O[C@H](C)C[C@H](N(C)C)[C@H]2O)[C@](C)(O)C[C@@H](C)CN(CCCNC(=O)NC(C)C)[C@H](C)[C@@H](O)[C@]1(C)O | > 5700 nM | > 5700 nM | > 2 h | > 2 h | > 1420 nM |  | 
13 | CC[C@H]1OC(=O)[C@H](C)[C@@H](O[C@H]2C[C@@](C)(OC)[C@@H](O)[C@H](C)O2)[C@H](C)[C@@H](O[C@@H]2O[C@H](C)C[C@H](N(C)C)[C@H]2O)[C@](C)(O)C[C@@H](C)CN(CCCN(CCC#N)C(=O)NC(C)C)[C@H](C)[C@@H](O)[C@]1(C)O | > 13400 nM | 1270 nM | > 2 h | > 2 h | > 13400 nM |  | 
14 | CC[C@H]1OC(=O)[C@H](C)[C@@H](O[C@H]2C[C@@](C)(OC)[C@@H](O)[C@H](C)O2)[C@H](C)[C@@H](O[C@@H]2O[C@H](C)C[C@H](N(C)C)[C@H]2O)[C@](C)(O)C[C@@H](C)CN(CCNC(=O)NC(C)c2cccc3ccccc23)[C@H](C)[C@@H](O)[C@]1(C)O (some centres not stated) | 33 nM | 46 nM | > 2 h | > 2 h | 179 nM | 8000 nM | 10000 nM
15 | CC[C@H]1OC(=O)[C@H](C)[C@@H](O[C@H]2C[C@@](C)(OC)[C@@H](O)[C@H](C)O2)[C@H](C)[C@@H](O[C@@H]2O[C@H](C)C[C@H](N(C)C)[C@H]2O)[C@](C)(O)C[C@@H](C)CN(CCN(CCC#N)C(=O)Nc2ccc3ccccc3c2)[C@H](C)[C@@H](O)[C@]1(C)O | 125 nM | 224 nM | > 2 h | > 2 h | 525 nM | 13000 nM | 11000 nM
16 | CC[C@H]1OC(=O)[C@H](C)[C@@H](O[C@H]2C[C@@](C)(OC)[C@@H](O)[C@H](C)O2)[C@H](C)[C@@H](O[C@@H]2O[C@H](C)C[C@H](N(C)C)[C@H]2O)[C@](C)(O)C[C@@H](C)CN(CCNC(=S)Nc2cccc3ccccc23)[C@H](C)[C@@H](O)[C@]1(C)O | 99 nM | 130 nM | > 2 h | > 2 h | 225 nM | 9000 nM | 20000 nM
17 | CCNC(=O)NCCN1C[C@H](C)C[C@@](C)(O)[C@H](O[C@@H]2O[C@H](C)C[C@H](N(C)C)[C@H]2O)[C@@H](C)[C@H](O[C@H]2C[C@@](C)(OC)[C@@H](O)[C@H](C)O2)[C@@H](C)C(=O)O[C@H](CC)[C@@](C)(O)[C@H](O)[C@H]1C | 4930 nM | 978 nM | > 2 h | > 2 h | 3620 nM |  | 

Reference: ChEMBL document CHEMBL1772969, “Synthesis, structure-activity relationship, and antimalarial activity of ureas and thioureas of 15-membered azalides” (J Med Chem, 2011)
